Test results from ChEMBL document CHEMBL3603735 (J Med Chem, 2015).
pEC50, pKi: −log10 of the molar value.

Assays:
[1] = molecular target: T1, Neuronal acetylcholine receptor; alpha3/beta4 (Homo sapiens, UniProt P30926+P32297); experiment: Displacement of [3H]epibatidine from human alpha3beta4 nAChR expressed in HEK293 cell membranes by liquid scintillation counting method
Method in brief: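 Competition against [3H]epibatidine on membranes of human α3β4-transfected cells. Ki obtained by simultaneously fitting three independent saturation and three competition experiments per compound with nonlinear least squares.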

[2] = molecular target: Neuronal acetylcholine receptor; alpha4/beta2 (Rattus norvegicus, UniProt P09483+P12390); experiment: Displacement of [3H]epibatidine from alpha4beta2 nAChR in rat cortex membranes by liquid scintillation counting method; type: cell membranes
Chain of Neuronal acetylcholine receptor; alpha4/beta2 (Rattus norvegicus, UniProt P09483+P12390) (P09483 whole entry): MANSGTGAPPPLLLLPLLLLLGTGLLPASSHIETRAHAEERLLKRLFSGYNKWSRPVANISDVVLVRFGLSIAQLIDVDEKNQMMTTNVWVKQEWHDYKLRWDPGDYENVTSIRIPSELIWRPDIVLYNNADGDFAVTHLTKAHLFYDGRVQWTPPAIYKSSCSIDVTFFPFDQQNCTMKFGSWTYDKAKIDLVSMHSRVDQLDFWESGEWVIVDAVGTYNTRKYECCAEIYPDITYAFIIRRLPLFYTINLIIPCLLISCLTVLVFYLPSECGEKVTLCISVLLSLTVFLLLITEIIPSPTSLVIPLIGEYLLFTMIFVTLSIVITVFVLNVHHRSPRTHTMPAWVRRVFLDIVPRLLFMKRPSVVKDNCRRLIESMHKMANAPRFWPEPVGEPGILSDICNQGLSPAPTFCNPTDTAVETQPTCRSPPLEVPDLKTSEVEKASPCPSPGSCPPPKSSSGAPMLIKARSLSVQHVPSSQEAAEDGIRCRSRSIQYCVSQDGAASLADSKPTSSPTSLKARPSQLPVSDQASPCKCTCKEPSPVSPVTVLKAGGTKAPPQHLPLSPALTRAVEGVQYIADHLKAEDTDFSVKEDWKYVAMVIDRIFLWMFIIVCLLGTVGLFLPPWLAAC
Chain of Neuronal acetylcholine receptor; alpha4/beta2 (Rattus norvegicus, UniProt P09483+P12390) (P12390 whole entry): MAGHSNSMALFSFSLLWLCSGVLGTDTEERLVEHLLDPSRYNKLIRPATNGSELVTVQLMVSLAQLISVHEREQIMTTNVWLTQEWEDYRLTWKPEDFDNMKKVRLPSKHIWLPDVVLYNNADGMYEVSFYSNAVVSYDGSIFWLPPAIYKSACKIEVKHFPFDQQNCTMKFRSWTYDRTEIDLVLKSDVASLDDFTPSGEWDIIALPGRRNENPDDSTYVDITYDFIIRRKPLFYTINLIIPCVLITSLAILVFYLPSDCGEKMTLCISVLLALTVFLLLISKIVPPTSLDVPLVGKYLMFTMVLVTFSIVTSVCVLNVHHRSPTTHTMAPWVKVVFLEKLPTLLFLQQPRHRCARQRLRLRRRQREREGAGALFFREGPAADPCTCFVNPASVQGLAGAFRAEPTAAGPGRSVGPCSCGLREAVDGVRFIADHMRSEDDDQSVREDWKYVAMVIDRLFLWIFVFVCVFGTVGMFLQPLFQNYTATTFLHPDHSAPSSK
Method in brief: (§1)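 Rat hippocampus (α7) or cortex (α4β2) membranes. Ki obtained by simultaneous nonlinear least-squares fitting of three saturation plus three competition binding experiments per compound per subtype.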

[3] = molecular target: Neuronal acetylcholine receptor subunit alpha-7 (Rattus norvegicus, UniProt Q05941); experiment: Displacement of [125I]]-alpha-bungarotoxin from alpha7 nAChR in rat hippocampus membranes by liquid scintillation counting method; type: cell membranes, Membrane; method in brief: as §1
Chain of Neuronal acetylcholine receptor subunit alpha-7 (Q05941 whole entry): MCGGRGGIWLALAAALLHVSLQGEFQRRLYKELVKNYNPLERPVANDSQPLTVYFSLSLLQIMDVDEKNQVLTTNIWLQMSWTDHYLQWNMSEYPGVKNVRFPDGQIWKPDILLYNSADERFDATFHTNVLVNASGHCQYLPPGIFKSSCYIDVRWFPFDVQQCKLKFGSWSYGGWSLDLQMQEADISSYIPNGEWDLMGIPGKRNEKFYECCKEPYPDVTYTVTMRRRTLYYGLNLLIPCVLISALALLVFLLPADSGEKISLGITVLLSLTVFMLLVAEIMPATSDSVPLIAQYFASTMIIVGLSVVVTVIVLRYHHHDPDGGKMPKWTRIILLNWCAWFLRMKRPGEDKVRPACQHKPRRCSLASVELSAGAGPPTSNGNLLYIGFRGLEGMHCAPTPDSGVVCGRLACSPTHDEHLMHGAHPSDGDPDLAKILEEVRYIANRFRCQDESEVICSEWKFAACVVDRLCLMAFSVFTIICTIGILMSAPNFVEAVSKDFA

[4] = molecular target: T2, Neuronal acetylcholine receptor; alpha4/beta2 (Homo sapiens, UniProt P17787+P43681); experiment: Agonist activity at human alpha4beta2 nAChR expressed in rat GH4C1 cells assessed as induction of peak current amplitude at holding potential of -70 mV by whole-cell patch clamp assay relative to acetylcholine; type: cell-based; settings: GH4-C1
T2 sequence (P17787 whole entry, the tested form may be a part): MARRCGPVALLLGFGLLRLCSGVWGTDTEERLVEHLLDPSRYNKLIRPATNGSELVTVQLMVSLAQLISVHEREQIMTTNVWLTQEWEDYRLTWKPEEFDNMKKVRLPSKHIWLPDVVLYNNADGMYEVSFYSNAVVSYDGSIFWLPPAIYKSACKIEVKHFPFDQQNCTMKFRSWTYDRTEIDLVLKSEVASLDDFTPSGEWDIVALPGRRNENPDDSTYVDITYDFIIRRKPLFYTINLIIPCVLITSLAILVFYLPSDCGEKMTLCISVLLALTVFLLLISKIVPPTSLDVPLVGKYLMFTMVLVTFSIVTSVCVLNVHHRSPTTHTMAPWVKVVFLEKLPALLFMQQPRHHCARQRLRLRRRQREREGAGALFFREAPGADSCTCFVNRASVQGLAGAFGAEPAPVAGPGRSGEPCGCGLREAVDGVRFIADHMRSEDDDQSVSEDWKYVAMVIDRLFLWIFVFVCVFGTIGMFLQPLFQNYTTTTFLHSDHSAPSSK
T2 sequence (P43681 whole entry, the tested form may be a part): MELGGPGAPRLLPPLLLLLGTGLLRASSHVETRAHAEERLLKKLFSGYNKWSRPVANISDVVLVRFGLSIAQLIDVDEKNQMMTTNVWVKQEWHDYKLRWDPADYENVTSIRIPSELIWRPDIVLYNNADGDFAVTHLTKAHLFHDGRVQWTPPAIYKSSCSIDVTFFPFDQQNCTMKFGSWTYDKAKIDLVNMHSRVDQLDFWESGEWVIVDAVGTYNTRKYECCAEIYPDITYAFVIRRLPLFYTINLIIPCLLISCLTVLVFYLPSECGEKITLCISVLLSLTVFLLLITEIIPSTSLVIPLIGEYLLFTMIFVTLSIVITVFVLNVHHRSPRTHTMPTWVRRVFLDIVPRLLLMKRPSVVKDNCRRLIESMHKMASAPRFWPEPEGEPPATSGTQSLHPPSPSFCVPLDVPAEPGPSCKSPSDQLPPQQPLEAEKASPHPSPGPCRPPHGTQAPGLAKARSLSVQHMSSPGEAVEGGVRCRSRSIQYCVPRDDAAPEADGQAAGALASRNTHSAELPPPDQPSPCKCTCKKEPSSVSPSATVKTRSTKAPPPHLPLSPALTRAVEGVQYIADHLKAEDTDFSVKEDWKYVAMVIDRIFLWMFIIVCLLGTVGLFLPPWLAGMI
Method in brief: (§2)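 Human α3β4 or α4β2 nAChR transiently transfected into rat anterior pituitary GH4C1 cells (0.5 μg each subunit cDNA, magnetofection). Whole-cell patch clamp at −70 mV holding potential, with gravity-driven fast perfusion. Agonist concentrations applied sequentially. Peak currents normalized to 1 mM ACh on the same cell. EC50, Imax and nH from Hill equation fit.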

[5] = molecular target: T2, Neuronal acetylcholine receptor; alpha4/beta2; experiment: Agonist activity at human alpha4beta2 nAChR in (alpha4)3(beta2)2 stoichiometry form relative to control; type: protein-complex assay
[6] = molecular target: T1, Neuronal acetylcholine receptor; alpha3/beta4; experiment: Agonist activity at human alpha3beta4 nAChR expressed in rat GH4C1 cells assessed as induction of peak current amplitude at holding potential of -70 mV by whole-cell patch clamp assay relative to acetylcholine; type: cell-based; settings: GH4-C1; method in brief: as §2
[7] = molecular target: T2, Neuronal acetylcholine receptor; alpha4/beta2; experiment: Agonist activity at human alpha4beta2 nAChR expressed in rat GH4C1 cells assessed as induction of peak current amplitude at holding potential of -70 mV by whole-cell patch clamp assay; type: cell-based, GH4-C1; method in brief: as §2
[8] = molecular target: T1, Neuronal acetylcholine receptor; alpha3/beta4; experiment: Agonist activity at human alpha3beta4 nAChR expressed in rat GH4C1 cells assessed as induction of peak current amplitude at holding potential of -70 mV by whole-cell patch clamp assay; type: cell-based, GH4-C1
Method in brief: (§3)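 Human α3β4 or α4β2 subunit cDNAs (0.5 μg each) transiently transfected into rat GH4C1 cells by magnetofection. Whole-cell voltage clamp at −70 mV, 85−90% series-resistance compensation, fast gravity-perfusion exchanger. Agonist concentrations applied sequentially; peak currents normalized to 1 mM ACh on the same cell. EC50 and nH from Hill-equation fit where possible.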

[9] = molecular target: T2, Neuronal acetylcholine receptor; alpha4/beta2; experiment: Selectivity index, ratio of EC50 for human alpha3beta4 nAChR expressed in rat GH4C1 cells to EC50 for human alpha4beta2 nAChR expressed in rat GH4C1 cells; type: cell-based; settings: GH4-C1; method in brief: as §3

T1 sequence (P30926 whole entry): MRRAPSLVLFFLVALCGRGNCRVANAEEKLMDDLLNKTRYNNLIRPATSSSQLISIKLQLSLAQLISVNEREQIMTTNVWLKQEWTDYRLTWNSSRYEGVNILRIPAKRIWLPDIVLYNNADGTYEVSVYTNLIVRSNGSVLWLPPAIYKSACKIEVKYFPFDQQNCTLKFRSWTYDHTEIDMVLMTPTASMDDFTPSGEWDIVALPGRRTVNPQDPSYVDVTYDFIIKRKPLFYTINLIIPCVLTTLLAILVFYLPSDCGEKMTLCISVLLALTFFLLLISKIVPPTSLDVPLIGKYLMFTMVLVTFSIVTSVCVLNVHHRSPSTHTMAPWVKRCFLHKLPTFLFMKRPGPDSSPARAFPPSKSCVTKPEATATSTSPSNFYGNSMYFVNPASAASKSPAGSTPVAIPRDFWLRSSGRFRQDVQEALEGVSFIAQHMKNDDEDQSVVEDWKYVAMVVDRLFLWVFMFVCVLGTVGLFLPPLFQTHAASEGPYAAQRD
T1 sequence (P32297 whole entry): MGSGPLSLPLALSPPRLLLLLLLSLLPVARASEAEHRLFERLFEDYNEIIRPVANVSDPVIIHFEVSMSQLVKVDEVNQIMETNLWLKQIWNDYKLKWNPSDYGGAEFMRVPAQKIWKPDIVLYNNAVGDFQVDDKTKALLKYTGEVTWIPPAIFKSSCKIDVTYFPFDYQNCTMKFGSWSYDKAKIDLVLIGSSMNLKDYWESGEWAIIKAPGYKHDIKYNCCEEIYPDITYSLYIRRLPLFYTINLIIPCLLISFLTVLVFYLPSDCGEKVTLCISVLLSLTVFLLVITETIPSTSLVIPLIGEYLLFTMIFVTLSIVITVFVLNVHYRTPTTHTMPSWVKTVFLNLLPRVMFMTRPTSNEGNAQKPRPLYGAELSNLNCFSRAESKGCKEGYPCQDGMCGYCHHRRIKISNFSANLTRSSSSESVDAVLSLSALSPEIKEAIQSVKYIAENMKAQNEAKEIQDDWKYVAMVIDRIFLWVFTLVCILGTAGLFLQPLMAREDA

`COc1ccc(O)cc1OC[C@@H]1CCCN1` was tested, and the pKi [1] was 5.11 and the pKi [2] was 5.97.

With `Oc1cccc(OC[C@@H]2CCN2)c1` the pKi [3] was 5.92, the pKi [1] was 7.40 and the pKi [2] was 8.15.

With `OCCCCC#Cc1cncc(OC[C@@H]2CCN2)c1` the Imax [4] was 39%, the Efficacy [5] was 6% and the Imax [6] was 24%. For the same compound, the pEC50 [7] was 9.57.

`COc1ncccc1OC[C@@H]1CCCN1` gave a pKi [1] of 5.28 and a pKi [2] of 5.05.

For `COc1ccncc1OC[C@@H]1CCCN1C`, the pKi [3] was 5.03, the pKi [1] was 5.68 and the pKi [2] was 6.59.

In the case of `Oc1cncc(OC[C@@H]2CCCN2)c1`, the pKi [3] was 5.46, the pKi [1] was 7.00 and the pKi [2] was 8.60.

`C[C@H](Oc1cccc(O)c1)[C@@H]1CCCN1C` showed a pKi [3] of 6.13, a pKi [1] of 6.12 and a pKi [2] of 6.72.

Compound `Oc1cccc(OC[C@@H]2CCCN2)c1` has a pKi [3] of 6.67, a pKi [1] of 5.42 and a pKi [2] of 6.39.

`COc1ccccc1OC[C@@H]1CCCN1C` showed a pKi [1] of 6.13 and a pKi [2] of 5.03.

For `CN1CCC[C@H]1COc1cccc(O)c1`, the pEC50 [8] was 5.05, the Imax [4] was 162% and the pKi [3] was 6.92. It also gave a pKi [1] of 7.13, an Imax [6] of 85% and a pKi [2] of 8.96. The pEC50 [7] was 5.36.

`C[C@@H](Oc1ccccc1)[C@@H]1CCCN1C` (racemic) was tested, and the pKi [3] was 4.82, the pKi [1] was 5.89 and the pKi [2] was 5.81.

For `c1ccc(OC[C@@H]2CCN2)cc1`, the pKi [2] was 7.28.

`COc1ccc(O)cc1OC[C@@H]1CCCN1C` gave an Imax [4] of 17%, a pKi [3] of 5.94 and a pKi [1] of 6.57. For the same compound, the Imax [6] was 7% and the pKi [2] was 7.72.

In the case of `C[C@@H](Oc1cccnc1)[C@@H]1CCCN1C` (racemic), the Imax [4] was 39%, the pKi [3] was 6.41 and the pKi [1] was 5.30. For the same compound, the Imax [6] was 7%, the pKi [2] was 7.57 and the pEC50 [7] was 7.89.

For `CC(Oc1ccccc1)C1CCCN1C` (mixture of isomers), the pKi [3] was 5.05, the pKi [1] was 5.85 and the pKi [2] was 5.34.

`CN1CC[C@H]1COc1ccccc1` gave a pKi [2] of 7.00.

`COc1ncccc1OC[C@@H]1CCCN1C` gave a pKi [1] of 6.10 and a pKi [2] of 5.14.

`C[C@H](Oc1cccnc1)[C@@H]1CCCN1C` was tested, and the pKi [3] was 5.21, the pKi [1] was 5.25 and the pKi [2] was 6.06.

`COc1ccccc1OC[C@@H]1CCCN1` showed a pKi [1] of 5.44 and a pKi [2] of 4.27.

`CN1CCC[C@H]1[C@@H]1COc2ccc(O)cc2O1` was tested, and the pEC50 [8] was 4.77, the Imax [4] was 29% and the Imax [6] was 28%. For the same compound, the pEC50 [7] was 6.52 and the Ratio EC50 [9] was 57.

`C[C@@H](Oc1cccc(O)c1)[C@@H]1CCCN1C` (racemic) was tested, and the pKi [3] was 7.24, the pKi [1] was 6.59 and the pKi [2] was 7.95.

In the case of `COc1ccncc1OC[C@@H]1CCCN1`, the pKi [3] was 4.67, the pKi [1] was 5.54 and the pKi [2] was 6.21.

In the case of `CN1CC[C@H]1COc1cccc(O)c1`, the pEC50 [8] was 5.04, the Imax [4] was 131% and the pKi [3] was 7.54. For the same compound, the pKi [1] was 6.99, the Imax [6] was 57% and the pKi [2] was 8.07.

With `CN1CCC[C@H]1COc1cncc(O)c1` the Imax [4] was 661%, the pKi [3] was 6.49 and the pKi [1] was 6.63. It also gave an Imax [6] of 15%, a pKi [2] of 8.43 and a pEC50 [7] of 4.14.
